# Activity calls are given as the source filed them. The rule behind the calls is not given here.
# Columns and labels:
# [1] = system: Rhizopus arrhizus; assay: Antifungal activity against drug-susceptible Rhizopus oryzae UTHSC 04-2459 after 24 to 48 hrs; assay type: functional
# How it was run: (§1)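 Minimum fungicidal concentration: 20 µl from each microdilution well showing complete inhibition (optically clear) plated on potato dextrose agar, incubated 35°C for 24 to 48 h; MFC taken as lowest drug concentration giving no growth.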
# [2] = system: Rhizopus arrhizus; assay: Antifungal activity against drug-intermediate Rhizopus oryzae UTHSC 03-3165 by broth microdilution method; assay type: functional
# How it was run: (§2)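 Broth microdilution MIC in µg/ml, run per the CLSI (formerly NCCLS) guideline for filamentous fungi, M38-A2.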
# [3] = system: Rhizopus arrhizus; assay: Antifungal activity against drug-susceptible Rhizopus oryzae UTHSC 04-1613 by broth microdilution method; assay type: functional
# How it was run: (§3)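 CLSI broth microdilution for filamentous fungi (M38-A2); MIC recorded in µg/ml against clinical isolates; breakpoints applied at 24 h.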
# [4] = system: Rhizopus arrhizus; assay: Antifungal activity against drug-susceptible Rhizopus oryzae UTHSC 05-197 at 5 ug by disk diffusion assay; assay type: functional; details: read-out: DIZ
# How it was run: (§4)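 Neo-Sensitabs tablet diffusion on Mueller-Hinton agar, following guidelines for molds; 9 mm tablets containing 5 µg posaconazole; inhibition zone diameter measured in mm; zone breakpoints applied at 24 h.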
# [5] = system: Rhizopus arrhizus; assay: Antifungal activity against drug-susceptible Rhizopus oryzae UTHSC 06-4035 at 5 ug by disk diffusion assay; assay type: functional; details: read-out: DIZ
# How it was run: (§5)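 Neo-Sensitabs tablet diffusion on Mueller-Hinton agar, run per the mould guidelines. Tablets are 9 mm in diameter and carry 5 ug posaconazole. The read-out is the inhibition zone diameter in mm.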
# [6] = system: Rhizopus arrhizus; assay: Antifungal activity against drug-susceptible Rhizopus oryzae UTHSC 04-278 at 5 ug by disk diffusion assay; assay type: functional; details: read-out: DIZ; how it was run: as §4
# [7] = system: Rhizopus arrhizus; assay: Antifungal activity against drug-susceptible Rhizopus oryzae UTHSC 06-4336 by broth microdilution method; assay type: functional
# How it was run: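 Posaconazole MIC in ug/ml, determined by broth microdilution following the CLSI guidelines for moulds (M38-A2).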
# [8] = system: Rhizopus arrhizus; assay: Antifungal activity against drug-susceptible Rhizopus oryzae UTHSC 03-228 at 5 ug by disk diffusion assay; assay type: functional; details: read-out: DIZ
# How it was run: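 Neo-Sensitabs tablet diffusion on Mueller-Hinton agar, following the guidelines for molds. Tablets were 9 mm in diameter and held 5 µg of drug. The read-out was inhibition zone diameter in mm.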
# [9] = system: Rhizopus arrhizus; assay: Antifungal activity against drug-susceptible Rhizopus oryzae UTHSC 06-329 at 5 ug by disk diffusion assay; assay type: functional; details: read-out: DIZ; how it was run: as §5
# [10] = system: Rhizopus arrhizus; assay: Antifungal activity against drug-intermediate Rhizopus oryzae UTHSC 04-3109 infected in OF1 mouse assessed as increase in mouse survival at 20-30 mg/kg, po bid treated 24 hrs after fungal infection; assay type: functional, organism-based
# How it was run: (§6)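 Survival model in male OF1 mice, 30 g. Mice were immunosuppressed 1 day before infection with cyclophosphamide 200 mg/kg i.p. plus 5-fluorouracil 150 mg/kg i.v., then infected i.v. via lateral tail vein with 2 × 10^4 CFU in 0.2 ml saline. Oral gavage at 10, 20 or 30 mg/kg BID began 24 h post-challenge for 7 days. Ceftazidime 5 mg/day s.c. was given days 1–7. Groups of 10 were checked daily for 20 days; untreated controls.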
# [11] = system: Serum; assay: Drug level in human serum at 400 mg, po bid; assay type: ADME, organism-based; details: in vivo
# [12] = system: Rhizopus arrhizus; assay: Antifungal activity against drug-susceptible Rhizopus oryzae UTHSC 04-443 at 5 ug by disk diffusion assay; assay type: functional; details: read-out: DIZ; how it was run: as §4
# [13] = system: Rhizopus arrhizus; assay: Antifungal activity against drug-susceptible Rhizopus oryzae UTHSC 412-546 by broth microdilution method; assay type: functional
# [14] = system: Rhizopus arrhizus; assay: Antifungal activity against drug-susceptible Rhizopus oryzae UTHSC 04-1241 at 5 ug by disk diffusion assay; assay type: functional; details: read-out: DIZ; how it was run: as §4
# [15] = system: Rhizopus arrhizus; assay: Antifungal activity against drug-intermediate Rhizopus oryzae UTHSC 05-3032 infected in OF1 mouse assessed as increase in mouse survival at 20-30 mg/kg, po bid treated 24 hrs after fungal infection; assay type: functional, organism-based; how it was run: as §6
# [16] = system: Rhizopus arrhizus; assay: Antifungal activity against drug-susceptible Rhizopus oryzae UTHSC 04-1241 after 24 to 48 hrs; assay type: functional; how it was run: as §1
# [17] = system: Rhizopus arrhizus; assay: Antifungal activity against drug-susceptible Rhizopus oryzae UTHSC 03-2970 by broth microdilution method; assay type: functional; how it was run: as §2
# [18] = system: Rhizopus arrhizus; assay: Antifungal activity against drug-susceptible Rhizopus oryzae UTHSC 03-3110 by broth microdilution method; assay type: functional; how it was run: as §3
# [19] = system: Rhizopus arrhizus; assay: Antifungal activity against drug-susceptible Rhizopus oryzae UTHSC 2868 at 5 ug by disk diffusion assay; assay type: functional; details: read-out: DIZ
# [20] = system: Rhizopus arrhizus; assay: Antifungal activity against drug-susceptible Rhizopus oryzae UTHSC 06-4133 after 24 to 48 hrs; assay type: functional
# How it was run: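 Minimum fungicidal concentration taken from the broth microdilution plates. From each well with complete inhibition (optically clear), 20 ul is plated on potato dextrose agar. Plates are incubated at 35°C for 24 to 48 h. The MFC is the lowest drug concentration giving no growth.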
# [21] = system: Rhizopus arrhizus; assay: Antifungal activity against drug-intermediate Rhizopus oryzae UTHSC 05-114 after 24 to 48 hrs; assay type: functional
# [22] = system: Rhizopus arrhizus; assay: Antifungal activity against drug-susceptible Rhizopus oryzae UTHSC 03-112 after 24 to 48 hrs; assay type: functional
# [23] = system: Rhizopus arrhizus; assay: Antifungal activity against drug-susceptible Rhizopus oryzae UTHSC 05-2975 after 24 to 48 hrs; assay type: functional; how it was run: as §1
# [24] = system: Rhizopus arrhizus; assay: Antifungal activity against drug-susceptible Rhizopus oryzae UTHSC 03-299 by broth microdilution method; assay type: functional; how it was run: as §3
# [25] = system: Rhizopus arrhizus; assay: Antifungal activity against drug-intermediate Rhizopus oryzae UTHSC 03-285 by broth microdilution method; assay type: functional; how it was run: as §2
# [26] = system: Rhizopus arrhizus; assay: Antifungal activity against drug-susceptible Rhizopus oryzae UTHSC 06-731 by broth microdilution method; assay type: functional
# [27] = system: Rhizopus arrhizus; assay: Antifungal activity against drug-intermediate Rhizopus oryzae UTHSC 05-114 by broth microdilution method; assay type: functional; how it was run: as §2
# [28] = system: Rhizopus arrhizus; assay: Antifungal activity against drug-susceptible Rhizopus oryzae UTHSC 02-2882 after 24 to 48 hrs; assay type: functional
# [29] = system: Rhizopus arrhizus; assay: Antifungal activity against drug-susceptible Rhizopus oryzae UTHSC 06-89 infected in OF1 mouse assessed as reduction in brain fungal load at 10-30 mg/kg, po bid; assay type: functional, organism-based
# [30] = system: Rhizopus arrhizus; assay: Antifungal activity against drug-susceptible Rhizopus oryzae UTHSC 03-299 after 24 to 48 hrs; assay type: functional
# [31] = system: Rhizopus arrhizus; assay: Antifungal activity against drug-susceptible Rhizopus oryzae UTHSC 04-1220 after 24 to 48 hrs; assay type: functional; how it was run: as §1
# [32] = system: Rhizopus arrhizus; assay: Antifungal activity against drug-susceptible Rhizopus oryzae UTHSC 05-197 by broth microdilution method; assay type: functional; how it was run: as §3
# [33] = system: Rhizopus arrhizus; assay: Antifungal activity against drug-susceptible Rhizopus oryzae UTHSC 02-2882 infected in OF1 mouse assessed as reduction in brain fungal load at 10-30 mg/kg, po bid treated 24 hrs after fungal infection; assay type: functional, organism-based
# How it was run: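 Tissue burden in immunosuppressed male OF1 mice, using cyclophosphamide 200 mg/kg i.p. plus 5-fluorouracil 150 mg/kg i.v. on day −1. Mice received 2 × 10^4 CFU i.v. by tail vein, then oral gavage at 10, 20 or 30 mg/kg BID from 24 h post-challenge, with ceftazidime cover; untreated controls. Groups of 10 were killed on day 4. Kidneys and brains were homogenized in 2 ml saline, serially diluted 10-fold, plated on PDA and counted after 24 h at 35°C.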
structure (smiles),measurement,setting,value
CC[C@@H]([C@H](C)O)n1ncn(-c2ccc(N3CCN(c4ccc(OC[C@@H]5CO[C@@](Cn6cncn6)(c6ccc(F)cc6F)C5)cc4)CC3)cc2)c1=O [POSACONAZOLE],MFC,[1],0.5 µg/mL
same,MIC,[2],2 µg/mL
same,MIC,[3],0.5 µg/mL
same,zone of inhibition at 5 µg/disc,[4],21 mm
same,zone of inhibition at 5 µg/disc,[5],17 mm
same,zone of inhibition at 5 µg/disc,[6],18 mm
same,MIC,[7],0.5 µg/mL
same,zone of inhibition at 5 µg/disc,[8],25 mm
same,zone of inhibition at 5 µg/disc,[9],20 mm
same,Activity,[10],Active
same,Drug uptake,[11],< 1 µg/mL
same,zone of inhibition at 5 µg/disc,[12],22 mm
same,MIC,[13],1 µg/mL
same,zone of inhibition at 5 µg/disc,[14],22 mm
same,Activity,[15],Active
same,MFC,[16],0.5 µg/mL
same,MIC,[17],1 µg/mL
same,MIC,[18],1 µg/mL
same,zone of inhibition at 5 µg/disc,[19],19 mm
same,MFC,[20],1 µg/mL
same,MFC,[21],16 µg/mL
same,MFC,[22],1 µg/mL
same,MFC,[23],2 µg/mL
same,MIC,[24],1 µg/mL
same,MIC,[25],2 µg/mL
same,MIC,[26],0.5 µg/mL
same,MIC,[27],2 µg/mL
same,MFC,[28],0.5 µg/mL
same,Activity,[29],Active
same,MFC,[30],> 16 µg/mL
same,MFC,[31],1 µg/mL
same,MIC,[32],0.25 µg/mL
same,Activity,[33],Active

# — ChEMBL document CHEMBL1255417, “Correlation between in vitro activity of posaconazole and in vivo efficacy against Rhizopus oryzae infection in mice” (Antimicrob Agents Chemother, 2010)
